Laboratory results taken from ChEMBL document CHEMBL1124841, “Chalcones: a new class of antimitotic agents” (1990).

What was measured:
HeLa [1] = test: In vitro antimitotic activity against HeLa cells after 1 hr exposure to the compound; assay type: functional, Homo sapiens
In short: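 HeLa cells exposed to compound for 1 h, washed in fresh medium, then kept 18 h in compound-free medium. Mitotic index (cells in mitosis/cells counted) scored as in the 6-h test. The reported equivalent dose (ED) is the concentration giving the same mitotic index as vinblastine at 0.06 µg/mL.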

HeLa [2] = test: In vitro antimitotic activity against HeLa cells after 6 hours exposure; assay type: functional, Homo sapiens
In short: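 Asynchronous HeLa cells were exposed to compound continuously for 6 h. Mitotic index (cells in mitosis/cells counted) was scored on about 300 cells counted across three fields. The equivalent dose (ED) is the concentration giving the same mitotic index as the colchicine standard at 0.05 µg/mL.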

B16 [3] = test: The ratio of survival time for treated divided by survival time of control x 100 at a dose of 0.2 mg/kg in B16 melanoma cells; assay type: functional, Mus musculus
In short: (§1)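 Mice inoculated ip on day 0 with 1 × 10^5 L1210 leukemia or B16 melanoma cells. Compounds given ip once daily on days 1-9, suspended or dissolved in 5% PVP. Survival time recorded and averaged per group. Value is mean survival of treated over control × 100.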

L1210 [4] = test: The ratio of survival time for treated divided by survival time of control x 100 at a dose of 0.2 mg/kg in L1210 leukemia cells; assay type: functional, Mus musculus; in short: as §1
B16 [5] = test: The ratio of survival time for treated divided by survival time of control x 100 at a dose of […] in B16 melanoma cells; assay type: functional, Mus musculus
B16 [6] = test: The ratio of survival time for treated divided by survival time of control x 100 at a dose of 25 mg/kg in B16 melanoma cells; assay type: functional, Mus musculus; in short: as §1
L1210 [7] = test: The ratio of survival time for treated divided by survival time of control x 100 at a dose of […] in L1210 leukemia cells; assay type: functional, Mus musculus
L1210 [8] = test: The ratio of survival time for treated divided by survival time of control x 100 at a dose of 25 mg/kg in L1210 leukemia cells; assay type: functional, Mus musculus; in short: as §1
L1210 [9] = test: The ratio of survival time for treated divided by survival time of control x 100 at a dose of 50 mg/kg in L1210 leukemia cells; assay type: functional, Mus musculus; in short: as §1
L1210 [10] = test: The ratio of survival time for treated divided by survival time of control x 100 at a dose of 6.25 mg/kg in L1210 leukemia cells; assay type: functional, Mus musculus; in short: as §1
B16 [11] = test: The ratio of survival time for treated divided by survival time of control x 100 at a dose of 100 mg/kg in B16 melanoma cells; assay type: functional, Mus musculus; in short: as §1

Structure (SMILES) | ED (HeLa [2]) | other results
COc1cc(C(=O)/C(C)=C/c2ccc(N(C)C)cc2)cc(OC)c1OC | 0.019 µg/mL | ED (HeLa [1]): 0.3 µg/mL
COc1cc(C(=O)/C=C(\C)c2ccc(N)cc2)cc(OC)c1OC | 0.3 µg/mL | –
COc1ccc(OC)c(C(=O)/C(Br)=C/c2ccc(N(C)C)cc2)c1 | 0.0075 µg/mL | –
COc1ccccc1C(=O)/C=C/c1ccc(N(C)C)cc1 | 0.15 µg/mL | ED (HeLa [1]): 6.25 µg/mL
COc1cc(C(=O)/C=C/c2ccc(NC(C)=O)cc2)cc(OC)c1OC | 3.1 µg/mL | –
COc1cc(C(=O)/C=C/c2ccc(N(C)C)cc2)cc(OC)c1OC | 0.015 µg/mL | ED (HeLa [1]): 12.5 µg/mL
COc1cc(C(=O)/C=C(\C)c2ccc(N(C)C)cc2)cc(OC)c1OC | >100 µg/mL | –
COc1cc(/C=C/C(=O)c2ccc(N(C)C)cc2)cc(OC)c1OC | 0.15 µg/mL | –
CC[C@]1(O)C[C@@H]2CN(CCc3c([nH]c4ccccc34)[C@@](C(=O)OC)(c3cc4c(cc3OC)N(C)[C@H]3[C@@](O)(C(=O)OC)[C@H](OC(C)=O)[C@]5(CC)C=CCN6CC[C@]43[C@@H]65)C2)C1 [VINBLASTINE] | 0.0015 µg/mL | T/C (B16 [3]): 180%; T/C (L1210 [4]): 140%
COc1cc(C(O)/C=C/c2ccc(N(C)C)cc2)cc(OC)c1OC (stereo not given) | 3.1 µg/mL | –
CCCCOc1ccc(/C=C/C(=O)c2cc(OC)c(OC)c(OC)c2)cc1 | >25 µg/mL | –
COc1cc(C(=O)/C=C/c2ccco2)cc(OC)c1OC | 5 µg/mL | –
COc1cc(C(=O)/C=C/c2ccc(C#N)cc2)cc(OC)c1OC | 3.1 µg/mL | –
COc1ccc(OC)c(C(=O)/C(Cl)=C/c2ccc(N(C)C)cc2)c1 | 0.015 µg/mL | –
CCCCNc1ccc(/C=C/C(=O)c2cc(OC)c(OC)c(OC)c2)cc1 | 6.25 µg/mL | –
COc1cc(C(=O)/C=C/c2cccc(N(C)C)c2)cc(OC)c1OC | >100 µg/mL | –
COc1cc(C(=O)/C=C/c2ccc([N+](=O)[O-])cc2)cc(OC)c1OC | 25 µg/mL | –
COc1cc(/C=C/C(=O)c2ccccc2)cc(OC)c1OC | >25 µg/mL | –
COc1cc(C(=O)/C=C/c2ccc(N(C)C)cc2)cc(OC)c1O | 3.1 µg/mL | –
COc1ccc(C(=O)/C=C/c2cccs2)c(OC)c1OC | 3.1 µg/mL | –
COc1cc(C(=O)C#Cc2ccccc2)cc(OC)c1OC | >6.25 µg/mL | –
COc1cc(C(=O)/C=C/c2ccccc2C(F)(F)F)cc(OC)c1OC | 100 µg/mL | –
COc1cc(C(=O)/C=C/c2ccccc2)cc(OC)c1OC | 0.15 µg/mL | –
CCc1cccc(C(=O)/C=C/c2ccc(NC(C)=O)cc2)c1 | >100 µg/mL | –
COc1ccc(C(=O)/C(Cl)=C/c2ccc(N(C)C)cc2)c(OC)c1OC | 0.015 µg/mL | –

Structure (SMILES) | ED (HeLa [2]) | other results
COc1cc(C(=O)CCc2ccc(N(C)C)cc2)cc(OC)c1OC | 3.1 µg/mL | –
COc1ccc(OC)c(C(=O)/C=C/c2ccc(N(C)C)cc2)c1 | 0.0075 µg/mL | ED (HeLa [1]): 1.5 µg/mL
CC/C(=C\c1ccc(N(C)C)cc1)C(=O)c1ccc(OC)c(OC)c1OC | 0.15 µg/mL | –
COc1cc(C(=O)/C=C/C=C/c2ccc(N(C)C)cc2)cc(OC)c1OC | 3.1 µg/mL | –
COc1ccc(C(=O)/C=C/c2ccc(N(C)C)cc2)c(OC)c1 | 6.25 µg/mL | –
COc1cc2c(c(OC)c1OC)-c1ccc(OC)c(=O)cc1[C@@H](NC(C)=O)CC2 [COLCHICINE] | 0.05 µg/mL | –
COc1ccc(C(=O)/C=C/c2ccc(N(C)C)cc2)cc1OC | 3.1 µg/mL | –
CCN(CC)c1ccc(/C=C(\C)C(=O)c2cc(OC)c(OC)c(OC)c2)cc1 | 0.0075 µg/mL | –
CC(=O)Nc1ccc(/C=C/C(=O)c2ccc(C(N)=O)cc2)cc1 | 3.1 µg/mL | –
COc1cc(C(=O)/C=C/c2ccc(N3CCOCC3)cc2)cc(OC)c1OC | 6.25 µg/mL | –
COc1cc(OC)c(C(=O)/C=C/c2ccc(NC(C)=O)cc2)c(OC)c1 | 3.1 µg/mL | –
COc1ccc(C(=O)/C=C/c2ccc(N(C)C)cc2C)c(OC)c1OC | 3.1 µg/mL | –
COc1cc(C(=O)/C=C(\C)c2ccccc2)cc(OC)c1OC | 3.1 µg/mL | –
CCN(CC)c1ccc(/C=C/C(=O)c2ccc(OC)c(OC)c2OC)cc1 | 0.15 µg/mL | –
CCOc1ccc(/C=C/C(=O)c2cc(OC)c(OC)c(OC)c2)cc1 | 0.15 µg/mL | –
COc1cc(C(=O)/C(Br)=C/c2ccc(N(C)C)cc2)cc(OC)c1OC | 0.0038 µg/mL | ED (HeLa [1]): 1.5 µg/mL
COc1cc(C(=O)/C=C/c2ccc(SC)cc2)cc(OC)c1OC | 0.3 µg/mL | –
COc1cc(C(=O)/C=C/c2ccc([S+](C)[O-])cc2)cc(OC)c1OC (stereo not given) | >100 µg/mL | –
COc1ccc(C(=O)/C=C/c2ccc(N(C)C)cc2)c(OC)c1OC | 0.015 µg/mL | –
CCN(CC)c1ccc(/C=C(\C)C(=O)c2cc(OC)ccc2OC)cc1 | 0.15 µg/mL | –
COc1cc(C(=O)/C=C/c2ccc(F)cc2)cc(OC)c1OC | >25 µg/mL | –
COc1cc(C(=O)/C(Cl)=C/c2ccc(N(C)C)cc2)cc(OC)c1OC | 3.1 µg/mL | –
COc1ccc(OC)c(C(=O)/C=C/c2ccc(NC(C)=O)cc2)c1 | 6.25 µg/mL | –
COc1cc(C(=O)/C=C/c2cccs2)cc(OC)c1OC | 3.1 µg/mL | –
COc1cc(C(=O)/C=C/c2ccncc2)cc(OC)c1OC | 25 µg/mL | –

Structure (SMILES) | ED (HeLa [2]) | other results
COc1cc(C(=O)/C=C/c2cccc(N)c2)cc(OC)c1OC | 0.15 µg/mL | –
O=C(/C=C/c1ccccc1)c1ccccc1 [CHALCONE] | 3.1 µg/mL | –
COc1cc(C(=O)/C=C/c2ccc(N(C)C)cc2C)cc(OC)c1OC | 0.0075 µg/mL | –
COc1ccc(C(=O)/C(C)=C/c2ccccc2)c(OC)c1OC | – | ED (HeLa [1]): 6.25 µg/mL
COc1ccc(OC)c(C(=O)/C(C)=C/c2ccc(N(C)C)cc2)c1 | 0.0038 µg/mL | T/C (B16 [5]): 146%; T/C (B16 [6]): 183%; ED (HeLa [1]): 0.06 µg/mL; T/C (L1210 [7]): 137%; T/C (L1210 [8]): 146%; T/C (L1210 [9]): 154%; T/C (L1210 [10]): 126%
COc1cc(C(=O)/C=C/c2ccc(C(C)(C)C)cc2)cc(OC)c1OC | 2.5 µg/mL | –
COc1cc(C(=O)/C=C/c2ccc(Br)cc2)cc(OC)c1OC | 0.015 µg/mL | –
COc1ccc(C(=O)/C=C/c2ccc(NC(C)=O)cc2)c(OC)c1OC | 3.1 µg/mL | –
COc1cc(C(=O)/C=C/c2ccc(OC(C)C)cc2)cc(OC)c1OC | >25 µg/mL | –
COc1ccc(C(=O)/C(Br)=C/c2ccc(N(C)C)cc2)c(OC)c1OC | 0.15 µg/mL | T/C (B16 [11]): 192%; ED (HeLa [1]): 6.25 µg/mL; T/C (L1210 [8]): 145%; T/C (L1210 [9]): 140%
CC(=O)Nc1ccc(/C=C/C(=O)c2ccc(C(C)(C)C)cc2)cc1 | 0.25 µg/mL | –
CO/N=C(\C=C\c1ccc(N(C)C)cc1)c1cc(OC)c(OC)c(OC)c1 | 0.3 µg/mL | –
COc1cc(C(=O)/C=C/c2ccc(N)cc2)cc(OC)c1OC | 0.15 µg/mL | –
CCN(CC)c1ccc(/C=C(\C)C(=O)c2ccc(OC)c(OC)c2OC)cc1 | 25 µg/mL | –
CC(=O)Nc1ccc(/C=C/C(=O)c2cccc(C(F)(F)F)c2)cc1 | 25 µg/mL | –
COc1ccc(C(=O)/C(C)=C/c2ccc(N(C)C)cc2)c(OC)c1OC | 1.5 µg/mL | T/C (B16 [6]): 190%; T/C (L1210 [8]): 121%; T/C (L1210 [9]): 138%
COc1cc(C(=O)/C=C/c2cccc(NC(C)=O)c2)cc(OC)c1OC | >100 µg/mL | –
COc1cc(C(=O)/C=C/c2ccc(C(F)(F)F)cc2)cc(OC)c1OC | 6.25 µg/mL | –
COC(=O)Nc1ccc(/C=C/C(=O)c2cc(OC)c(OC)c(OC)c2)cc1 | 3.1 µg/mL | –
COc1ccc(C(=O)/C=C/c2ccc(NC(C)=O)cc2)cc1 | 3.1 µg/mL | –
CC(=O)Nc1ccc(/C=C/C(=O)c2cccc(Cl)c2)cc1 | >100 µg/mL | –
CCN(CC)c1ccc(/C=C/C(=O)c2cc(OC)c(OC)c(OC)c2)cc1 | 0.0075 µg/mL | –
COc1cc(C(=O)/C=C/c2cccc([N+](=O)[O-])c2)cc(OC)c1OC | >100 µg/mL | –
CC(=O)Nc1ccc(/C=C/C(=O)c2ccc(C#N)cc2)cc1 | 25 µg/mL | –
